{"source": "ChEMBL document CHEMBL4007404", "about": "“Identification of High-Potency Human TLR8 and Dual TLR7/TLR8 Agonists in Pyrimidine-2,4-diamines” (J Med Chem, 2017)", "key": {"[1]": {"target": "T1, Toll-like receptor 7 (Homo sapiens) (UniProt Q9NYK1)", "T1 sequence (whole entry)": "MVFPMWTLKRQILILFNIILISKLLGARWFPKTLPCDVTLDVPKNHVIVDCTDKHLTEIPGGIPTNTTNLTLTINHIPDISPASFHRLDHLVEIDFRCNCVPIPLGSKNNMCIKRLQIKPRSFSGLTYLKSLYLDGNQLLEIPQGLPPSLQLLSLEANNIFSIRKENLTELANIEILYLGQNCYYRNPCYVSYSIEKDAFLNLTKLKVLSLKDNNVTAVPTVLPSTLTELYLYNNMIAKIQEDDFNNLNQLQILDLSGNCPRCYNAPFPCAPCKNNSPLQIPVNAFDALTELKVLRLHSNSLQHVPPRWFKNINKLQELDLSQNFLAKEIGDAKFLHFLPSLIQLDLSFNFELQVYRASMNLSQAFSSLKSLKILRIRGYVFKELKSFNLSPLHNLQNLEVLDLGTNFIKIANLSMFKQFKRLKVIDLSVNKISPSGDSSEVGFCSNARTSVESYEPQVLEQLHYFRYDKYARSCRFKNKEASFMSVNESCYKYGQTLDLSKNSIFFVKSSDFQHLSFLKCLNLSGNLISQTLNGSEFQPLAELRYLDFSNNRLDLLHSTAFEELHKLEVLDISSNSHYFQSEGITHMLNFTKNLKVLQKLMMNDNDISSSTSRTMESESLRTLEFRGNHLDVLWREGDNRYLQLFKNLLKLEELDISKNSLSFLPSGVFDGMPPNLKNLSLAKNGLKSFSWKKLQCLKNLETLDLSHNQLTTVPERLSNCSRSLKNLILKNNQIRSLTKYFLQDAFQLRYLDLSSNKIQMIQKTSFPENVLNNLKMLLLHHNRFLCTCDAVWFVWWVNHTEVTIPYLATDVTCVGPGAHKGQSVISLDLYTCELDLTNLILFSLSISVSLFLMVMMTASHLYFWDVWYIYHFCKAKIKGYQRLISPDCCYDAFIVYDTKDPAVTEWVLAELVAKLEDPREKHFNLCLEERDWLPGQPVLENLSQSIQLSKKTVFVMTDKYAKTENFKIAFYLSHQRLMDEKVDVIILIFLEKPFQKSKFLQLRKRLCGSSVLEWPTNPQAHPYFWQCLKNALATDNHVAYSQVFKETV", "test": "Agonist activity at TLR7 in human plasmacytoid dendritic cells assessed as upregulation of CD80 expression after 16 hrs by efluor 780 dye based flow cytometry", "method_in_brief": "(§1)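 Human PBMCs were incubated with serial compound dilutions at 37 °C for 16 h, with DMSO controls. Cells were stained with eFluor780 viability dye, then lineage and DC antibodies plus CD80 PE, and fixed. 250,000 gated events were acquired. pDCs were gated as Live Lin⁻ CD123⁺ CD303⁺ CD304⁺ HLA-DR⁺. cDCs were gated as Lin⁻ CD1c⁺ CD141⁻ CD11c⁺ HLA-DR⁺ or Lin⁻ CD141⁺ CD1c⁻ HLA-DR⁺. Median fluorescence intensity was quantified.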"}, "[2]": {"target": "T1, Toll-like receptor 7 (Homo sapiens)", "test": "Inhibition of human TLR7 expressed in HEK293 cells co-expressing secreted alkaline phosphatase assessed as NF-kappaB/AP-1 promoter activity by measuring increase in secreted alkaline phosphatase level at higher concentration by spectrophotometric method", "type": "cell-based"}, "[3]": {"target": "T2, Toll-like receptor 8 (Homo sapiens) (UniProt Q9NR97)", "T2 sequence (whole entry)": "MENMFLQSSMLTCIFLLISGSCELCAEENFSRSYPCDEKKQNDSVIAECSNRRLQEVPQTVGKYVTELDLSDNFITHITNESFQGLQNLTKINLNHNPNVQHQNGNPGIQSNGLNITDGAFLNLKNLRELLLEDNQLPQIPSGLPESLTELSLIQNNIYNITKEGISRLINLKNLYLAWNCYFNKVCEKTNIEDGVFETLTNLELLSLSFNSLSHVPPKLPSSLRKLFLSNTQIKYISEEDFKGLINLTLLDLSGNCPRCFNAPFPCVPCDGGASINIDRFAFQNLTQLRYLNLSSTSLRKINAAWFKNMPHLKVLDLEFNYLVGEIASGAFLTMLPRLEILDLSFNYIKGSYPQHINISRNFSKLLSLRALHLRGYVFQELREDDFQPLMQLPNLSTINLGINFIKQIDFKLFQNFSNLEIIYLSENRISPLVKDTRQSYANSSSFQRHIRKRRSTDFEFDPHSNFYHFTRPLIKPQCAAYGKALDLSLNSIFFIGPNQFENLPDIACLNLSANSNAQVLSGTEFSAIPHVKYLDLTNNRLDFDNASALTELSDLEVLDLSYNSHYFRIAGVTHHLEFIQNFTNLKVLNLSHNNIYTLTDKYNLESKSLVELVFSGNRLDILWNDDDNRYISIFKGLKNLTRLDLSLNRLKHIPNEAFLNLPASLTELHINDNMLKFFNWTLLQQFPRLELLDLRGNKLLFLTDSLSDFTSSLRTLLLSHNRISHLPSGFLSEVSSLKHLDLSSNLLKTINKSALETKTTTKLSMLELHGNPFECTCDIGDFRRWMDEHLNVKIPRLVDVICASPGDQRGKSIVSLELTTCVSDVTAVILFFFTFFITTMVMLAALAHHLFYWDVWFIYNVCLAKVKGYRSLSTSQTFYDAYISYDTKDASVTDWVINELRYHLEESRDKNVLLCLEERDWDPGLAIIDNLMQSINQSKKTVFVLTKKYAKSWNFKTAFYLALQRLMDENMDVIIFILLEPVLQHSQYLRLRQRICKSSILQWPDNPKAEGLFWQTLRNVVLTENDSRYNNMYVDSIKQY", "test": "Agonist activity at TLR8 in human […] conventional dendritic cells assessed as upregulation of CD80 expression after 16 hrs by efluor 780 dye based flow cytometry", "method_in_brief": "as §1"}, "[4]": {"target": "T1, Toll-like receptor 7 (Homo sapiens)", "test": "Agonist activity at human TLR7 expressed in HEK293 cells co-expressing secreted alkaline phosphatase assessed as induction of NF-kappaB/AP-1 promoter activity by measuring increase in secreted alkaline phosphatase level by spectrophotometric method", "type": "cell-based", "method_in_brief": "(§2)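 HEK293 cells stably co-transfected with the relevant human TLR (2, 3, 4, 5, 7, 8 or 9) plus an NF-κB/AP-1-driven secreted alkaline phosphatase reporter, kept in selection medium. Cells at ~10⁵ cells/ml were exposed to graded concentrations of stimuli in 384-well format, liquid-handler assisted. Supernatant sAP was read at 620 nm with an alkaline phosphatase-specific chromogen.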"}, "HEK293": {"test_system": "HEK293", "test": "Cytotoxicity against HEK293 cells expressing human TLR7 or TLR8 at 10^-4M", "type": "cell-based", "conditions": "hek293, 100 µM"}, "[5]": {"target": "T2, Toll-like receptor 8 (Homo sapiens)", "test": "Agonist activity at human TLR8 expressed in HEK293 cells co-expressing secreted alkaline phosphatase assessed as induction of NF-kappaB/AP-1 promoter activity by measuring increase in secreted alkaline phosphatase level by spectrophotometric method", "type": "cell-based", "method_in_brief": "as §2"}, "[6]": {"target": "T2, Toll-like receptor 8 (Homo sapiens)", "test": "Inhibition of human TLR8 expressed in HEK293 cells co-expressing secreted alkaline phosphatase assessed as NF-kappaB/AP-1 promoter activity by measuring increase in secreted alkaline phosphatase level at higher concentration by spectrophotometric method", "type": "cell-based"}, "[7]": {"target": "T2, Toll-like receptor 8 (Homo sapiens)", "test": "Agonist activity at TLR8 in human CD141 positive conventional dendritic cells assessed as upregulation of CD80 expression after 16 hrs by efluor 780 dye based flow cytometry", "method_in_brief": "as §1"}, "[8]": {"target": "Toll-like receptor 3 (Homo sapiens) (UniProt O15455)", "sequence (O15455 whole entry)": "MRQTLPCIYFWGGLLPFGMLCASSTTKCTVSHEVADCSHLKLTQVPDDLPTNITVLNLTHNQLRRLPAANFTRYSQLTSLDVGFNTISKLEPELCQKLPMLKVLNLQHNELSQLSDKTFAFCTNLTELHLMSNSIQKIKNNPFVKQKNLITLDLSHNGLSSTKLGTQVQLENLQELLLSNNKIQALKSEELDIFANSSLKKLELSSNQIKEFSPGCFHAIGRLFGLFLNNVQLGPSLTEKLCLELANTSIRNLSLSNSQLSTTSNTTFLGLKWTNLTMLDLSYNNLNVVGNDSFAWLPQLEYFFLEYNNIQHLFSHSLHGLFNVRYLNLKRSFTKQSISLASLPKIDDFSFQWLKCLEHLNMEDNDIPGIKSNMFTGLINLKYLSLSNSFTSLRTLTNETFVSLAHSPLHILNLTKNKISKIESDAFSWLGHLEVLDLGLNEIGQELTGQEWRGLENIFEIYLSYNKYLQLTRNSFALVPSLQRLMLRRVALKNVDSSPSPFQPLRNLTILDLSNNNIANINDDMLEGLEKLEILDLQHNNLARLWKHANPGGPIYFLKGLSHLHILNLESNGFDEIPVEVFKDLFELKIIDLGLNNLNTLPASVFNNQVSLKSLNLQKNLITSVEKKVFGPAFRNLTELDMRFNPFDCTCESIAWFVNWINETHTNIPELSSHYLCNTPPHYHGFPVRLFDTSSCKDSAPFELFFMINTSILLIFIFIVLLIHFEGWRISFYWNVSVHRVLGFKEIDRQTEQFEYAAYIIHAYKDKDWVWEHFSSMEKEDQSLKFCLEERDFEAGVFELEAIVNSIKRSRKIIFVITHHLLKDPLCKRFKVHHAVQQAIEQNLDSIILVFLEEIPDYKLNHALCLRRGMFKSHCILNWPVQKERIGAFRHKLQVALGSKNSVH", "test": "Activity at human TLR3 expressed in HEK293 cells co-expressing secreted alkaline phosphatase assessed as induction of NF-kappaB/AP-1 promoter activity by measuring increase in secreted alkaline phosphatase level by spectrophotometric method", "type": "cell-based", "method_in_brief": "as §2"}, "[9]": {"target": "Toll-like receptor 5 (Homo sapiens) (UniProt O60602)", "sequence (O60602 whole entry)": "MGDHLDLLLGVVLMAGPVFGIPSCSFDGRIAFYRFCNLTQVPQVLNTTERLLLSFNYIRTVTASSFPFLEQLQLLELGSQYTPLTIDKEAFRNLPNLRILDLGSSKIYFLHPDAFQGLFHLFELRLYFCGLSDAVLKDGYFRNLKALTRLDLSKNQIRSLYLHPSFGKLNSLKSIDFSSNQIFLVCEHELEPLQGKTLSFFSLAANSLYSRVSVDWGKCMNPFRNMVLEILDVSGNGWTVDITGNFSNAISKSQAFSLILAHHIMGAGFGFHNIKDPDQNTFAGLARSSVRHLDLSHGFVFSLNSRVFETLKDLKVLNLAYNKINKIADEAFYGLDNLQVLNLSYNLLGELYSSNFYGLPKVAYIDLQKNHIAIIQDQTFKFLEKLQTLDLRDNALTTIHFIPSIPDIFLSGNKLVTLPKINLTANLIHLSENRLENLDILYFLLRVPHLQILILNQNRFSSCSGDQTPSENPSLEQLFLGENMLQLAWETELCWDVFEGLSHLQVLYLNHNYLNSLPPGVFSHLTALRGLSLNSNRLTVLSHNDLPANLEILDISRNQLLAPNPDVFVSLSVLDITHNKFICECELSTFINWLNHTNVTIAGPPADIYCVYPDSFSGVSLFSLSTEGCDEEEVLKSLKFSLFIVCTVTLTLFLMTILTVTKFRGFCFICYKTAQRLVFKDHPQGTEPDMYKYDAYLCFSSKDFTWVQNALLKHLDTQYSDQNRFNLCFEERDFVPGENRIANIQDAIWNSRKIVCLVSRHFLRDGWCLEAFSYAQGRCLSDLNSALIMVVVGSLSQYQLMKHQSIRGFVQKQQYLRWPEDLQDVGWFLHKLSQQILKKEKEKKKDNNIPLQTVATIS", "test": "Activity at human TLR5 expressed in HEK293 cells co-expressing secreted alkaline phosphatase assessed as induction of NF-kappaB/AP-1 promoter activity by measuring increase in secreted alkaline phosphatase level by spectrophotometric method", "type": "cell-based", "method_in_brief": "as §2"}, "[10]": {"target": "T3, Toll-like receptor 9 (Homo sapiens) (UniProt Q9NR96)", "T3 sequence (whole entry)": "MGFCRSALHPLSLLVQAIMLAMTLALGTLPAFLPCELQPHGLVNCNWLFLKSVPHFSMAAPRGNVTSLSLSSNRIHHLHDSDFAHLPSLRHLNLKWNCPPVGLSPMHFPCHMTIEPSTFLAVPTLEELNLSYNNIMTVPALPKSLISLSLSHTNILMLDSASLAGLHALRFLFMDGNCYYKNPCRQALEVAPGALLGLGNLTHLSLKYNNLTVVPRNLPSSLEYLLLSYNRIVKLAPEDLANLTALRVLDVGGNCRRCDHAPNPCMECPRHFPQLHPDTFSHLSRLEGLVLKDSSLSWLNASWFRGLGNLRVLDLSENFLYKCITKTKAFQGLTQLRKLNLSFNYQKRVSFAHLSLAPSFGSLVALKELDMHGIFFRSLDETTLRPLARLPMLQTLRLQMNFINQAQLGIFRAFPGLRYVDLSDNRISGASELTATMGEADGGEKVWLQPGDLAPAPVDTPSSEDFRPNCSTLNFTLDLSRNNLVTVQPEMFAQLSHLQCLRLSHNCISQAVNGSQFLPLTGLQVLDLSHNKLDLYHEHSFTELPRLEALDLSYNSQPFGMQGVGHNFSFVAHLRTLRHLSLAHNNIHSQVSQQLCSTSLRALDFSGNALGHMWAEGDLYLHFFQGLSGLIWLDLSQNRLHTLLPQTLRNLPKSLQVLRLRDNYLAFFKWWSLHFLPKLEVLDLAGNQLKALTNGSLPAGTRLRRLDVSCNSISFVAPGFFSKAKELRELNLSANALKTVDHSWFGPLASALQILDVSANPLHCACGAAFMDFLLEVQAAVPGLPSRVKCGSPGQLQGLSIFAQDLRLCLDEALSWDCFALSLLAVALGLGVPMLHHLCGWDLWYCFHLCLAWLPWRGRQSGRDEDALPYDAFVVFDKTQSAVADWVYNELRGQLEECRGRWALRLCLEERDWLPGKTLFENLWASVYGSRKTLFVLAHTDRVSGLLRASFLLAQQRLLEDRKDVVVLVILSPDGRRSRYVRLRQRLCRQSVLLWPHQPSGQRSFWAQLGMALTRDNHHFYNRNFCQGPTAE", "test": "Activity at human TLR9 expressed in HEK293 cells co-expressing secreted alkaline phosphatase assessed as induction of NF-kappaB/AP-1 promoter activity by measuring increase in secreted alkaline phosphatase level by spectrophotometric method", "type": "cell-based", "method_in_brief": "as §2"}, "[11]": {"target": "Toll-like receptor 4 (Homo sapiens) (UniProt O00206)", "sequence (O00206 whole entry)": "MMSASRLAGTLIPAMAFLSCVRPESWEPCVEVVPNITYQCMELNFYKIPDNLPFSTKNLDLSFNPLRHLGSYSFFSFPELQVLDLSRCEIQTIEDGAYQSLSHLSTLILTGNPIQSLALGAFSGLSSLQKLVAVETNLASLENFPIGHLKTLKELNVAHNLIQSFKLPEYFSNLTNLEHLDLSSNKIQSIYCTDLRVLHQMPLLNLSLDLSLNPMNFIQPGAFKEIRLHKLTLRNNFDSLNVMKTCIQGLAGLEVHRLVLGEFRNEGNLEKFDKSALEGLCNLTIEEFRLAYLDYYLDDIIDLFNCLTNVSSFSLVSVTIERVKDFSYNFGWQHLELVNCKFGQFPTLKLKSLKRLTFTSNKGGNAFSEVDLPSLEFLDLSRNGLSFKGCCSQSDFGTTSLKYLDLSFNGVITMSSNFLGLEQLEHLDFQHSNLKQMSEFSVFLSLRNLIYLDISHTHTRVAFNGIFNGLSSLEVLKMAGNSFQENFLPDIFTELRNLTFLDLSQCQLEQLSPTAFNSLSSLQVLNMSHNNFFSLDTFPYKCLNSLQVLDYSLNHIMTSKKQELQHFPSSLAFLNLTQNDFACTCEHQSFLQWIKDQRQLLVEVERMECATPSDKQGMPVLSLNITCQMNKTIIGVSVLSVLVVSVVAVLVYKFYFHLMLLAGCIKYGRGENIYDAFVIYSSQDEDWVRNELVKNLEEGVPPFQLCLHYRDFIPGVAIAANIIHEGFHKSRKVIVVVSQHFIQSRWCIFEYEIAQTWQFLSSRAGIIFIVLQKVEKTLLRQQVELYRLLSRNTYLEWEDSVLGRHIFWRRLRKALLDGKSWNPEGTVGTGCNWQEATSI", "test": "Activity at human TLR4 expressed in HEK293 cells co-expressing secreted alkaline phosphatase assessed as induction of NF-kappaB/AP-1 promoter activity by measuring increase in secreted alkaline phosphatase level by spectrophotometric method", "type": "cell-based", "method_in_brief": "as §2"}, "[12]": {"target": "Toll-like receptor 2 (Homo sapiens) (UniProt O60603)", "sequence (O60603 whole entry)": "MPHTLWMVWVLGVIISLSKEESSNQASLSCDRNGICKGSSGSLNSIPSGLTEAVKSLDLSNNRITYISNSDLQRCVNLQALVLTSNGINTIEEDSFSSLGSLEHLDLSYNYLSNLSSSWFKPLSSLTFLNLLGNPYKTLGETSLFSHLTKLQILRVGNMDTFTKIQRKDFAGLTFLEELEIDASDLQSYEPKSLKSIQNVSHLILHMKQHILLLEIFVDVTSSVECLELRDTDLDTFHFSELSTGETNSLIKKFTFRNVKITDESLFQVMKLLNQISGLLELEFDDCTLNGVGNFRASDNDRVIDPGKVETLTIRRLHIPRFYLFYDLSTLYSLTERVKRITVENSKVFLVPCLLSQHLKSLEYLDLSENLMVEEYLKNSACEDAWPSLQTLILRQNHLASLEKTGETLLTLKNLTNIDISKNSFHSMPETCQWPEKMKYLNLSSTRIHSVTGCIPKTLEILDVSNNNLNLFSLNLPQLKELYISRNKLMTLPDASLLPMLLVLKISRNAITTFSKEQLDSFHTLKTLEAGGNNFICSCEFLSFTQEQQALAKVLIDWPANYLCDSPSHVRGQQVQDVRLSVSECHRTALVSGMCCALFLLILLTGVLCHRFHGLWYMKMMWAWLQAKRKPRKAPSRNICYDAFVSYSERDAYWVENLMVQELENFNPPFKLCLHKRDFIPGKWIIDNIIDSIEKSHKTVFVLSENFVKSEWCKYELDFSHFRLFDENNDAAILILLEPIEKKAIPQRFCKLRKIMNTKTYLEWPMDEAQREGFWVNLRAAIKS", "test": "Activity at human TLR2 expressed in HEK293 cells co-expressing secreted alkaline phosphatase assessed as induction of NF-kappaB/AP-1 promoter activity by measuring increase in secreted alkaline phosphatase level by spectrophotometric method", "type": "cell-based", "method_in_brief": "as §2"}, "[13]": {"target": "T1, Toll-like receptor 7 (Homo sapiens)", "test": "Agonist activity at human TLR7 expressed in HEK293 cells co-expressing secreted alkaline phosphatase assessed as induction of NF-kappaB/AP-1 promoter activity by measuring increase in secreted alkaline phosphatase level at 100 uM by spectrophotometric method", "type": "cell-based"}}, "note": "The source made the active and inactive calls. The calls are words filed in the database; no cut-off is given here.", "data": [{"compound": "CCCCc1nc2c(N)nc3ccccc3c2n1Cc1ccc(CN)cc1", "values": [{"measurement": "Activity", "setting": "[1]", "result": "Active"}, {"measurement": "inhibition", "setting": "[2]", "result": "Active"}, {"measurement": "Activity", "setting": "[3]", "result": "Active"}, {"measurement": "Activity", "setting": "[4]", "result": "Active"}, {"measurement": "Activity", "setting": "HEK293", "result": "Non-Toxic"}, {"measurement": "Activity", "setting": "[5]", "result": "Active"}, {"measurement": "inhibition", "setting": "[6]", "result": "Active"}, {"measurement": "Activity", "setting": "[7]", "result": "Active"}]}, {"compound": "CCCCNc1nc(N)nc(C)c1Cc1ccccc1", "values": [{"measurement": "Activity", "setting": "[8]", "result": "inactive"}, {"measurement": "Activity", "setting": "[9]", "result": "inactive"}, {"measurement": "Activity", "setting": "[10]", "result": "inactive"}, {"measurement": "Activity", "setting": "[11]", "result": "inactive"}, {"measurement": "Activity", "setting": "[12]", "result": "inactive"}, {"measurement": "Activity", "setting": "[13]", "result": "inactive"}]}]}
